Measured values from ChEMBL document CHEMBL1139999, “Discovery of pyrazine carboxamide CB1 antagonists: the introduction of a hydroxyl group improves the pharmaceutical properties and in vivo efficacy of the series” (Bioorg Med Chem Lett, 2007).
In brackets after ≈: the same amount, converted by molar mass. Activity calls are given as the source filed them. No cut-off for these calls is given here.

Key:
Cannabinoid receptor 1 [1] = target: T1, Cannabinoid receptor 1 (Homo sapiens, UniProt P21554); test: Binding affinity to human CB1 receptor at 13 uM
T1 sequence (P21554 whole entry): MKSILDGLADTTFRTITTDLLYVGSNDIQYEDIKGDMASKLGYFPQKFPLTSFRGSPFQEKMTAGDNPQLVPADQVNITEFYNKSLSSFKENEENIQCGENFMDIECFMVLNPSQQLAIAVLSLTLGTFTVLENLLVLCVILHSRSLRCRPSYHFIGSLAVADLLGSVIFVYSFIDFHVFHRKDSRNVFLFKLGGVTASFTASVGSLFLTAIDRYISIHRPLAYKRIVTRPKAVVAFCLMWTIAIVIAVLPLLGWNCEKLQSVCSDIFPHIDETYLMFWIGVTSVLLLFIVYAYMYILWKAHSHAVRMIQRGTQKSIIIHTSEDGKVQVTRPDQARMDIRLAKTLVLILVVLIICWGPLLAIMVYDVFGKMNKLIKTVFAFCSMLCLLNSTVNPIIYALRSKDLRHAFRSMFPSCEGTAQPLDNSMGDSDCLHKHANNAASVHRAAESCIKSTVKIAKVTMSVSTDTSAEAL

Cannabinoid receptor 1 [2] = target: T1, Cannabinoid receptor 1; test: Binding affinity to human CB1 receptor
[3] = Aqueous solubility at pH 6.5; assay type: physicochemical
[4] = Drug level in Sprague-Dawley rat brain at 10 mg/kg, po after 4 hrs; assay type: ADME, organism-based; set-up: dose 10 mg/kg, route oral; conditions: read-out: Drug uptake
Procedure, shortened: (§1)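 Oral PK in male Sprague-Dawley rats dosed at 10 mg/kg. Plasma sampled over 0–4 h for AUC(0–4h) and Tmax. Brain and plasma concentrations were taken at 4 h to give the brain/plasma ratio. Values are averages of n = 2 rats.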

[5] = Ratio of drug level in brain to plasma in Sprague-Dawley rat at 10 mg/kg, po after 4 hrs; assay type: ADME, organism-based; set-up: dose 10 mg/kg, route oral; conditions: read-out: BPR; procedure, shortened: as §1
[6] = AUC(0 to 4 hrs) in Sprague-Dawley rat at 10 mg/kg, po; assay type: ADME, organism-based; set-up: time < 4 hr, dose 10 mg/kg, route oral; conditions: plasma; procedure, shortened: as §1
Cannabinoid receptor 1 [7] = target: Cannabinoid receptor 1 (Rattus norvegicus, UniProt P20272); test: Binding affinity to rat CB1 receptor
Sequence of Cannabinoid receptor 1 (Rattus norvegicus, UniProt P20272) (P20272 whole entry): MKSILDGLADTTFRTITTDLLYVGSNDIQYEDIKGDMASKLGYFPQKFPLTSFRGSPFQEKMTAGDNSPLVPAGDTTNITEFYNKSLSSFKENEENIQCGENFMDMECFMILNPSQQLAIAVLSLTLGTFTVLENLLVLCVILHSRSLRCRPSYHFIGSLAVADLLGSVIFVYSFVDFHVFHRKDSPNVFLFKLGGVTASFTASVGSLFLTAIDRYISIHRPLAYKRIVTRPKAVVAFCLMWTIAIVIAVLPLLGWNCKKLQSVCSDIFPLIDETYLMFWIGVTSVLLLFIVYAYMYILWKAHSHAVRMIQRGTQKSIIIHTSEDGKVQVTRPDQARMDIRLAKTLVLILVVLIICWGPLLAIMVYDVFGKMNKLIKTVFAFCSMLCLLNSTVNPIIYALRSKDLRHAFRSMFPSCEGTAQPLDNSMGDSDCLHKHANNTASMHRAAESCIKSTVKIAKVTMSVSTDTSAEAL

[8] = Average Tmax in Sprague-Dawley rat at 10 mg/kg, po; assay type: ADME, organism-based; set-up: dose 10 mg/kg, route oral; conditions: in vivo; procedure, shortened: as §1
Rattus norvegicus [9] = test: Reduction in feeding in food deprived Sprague-Dawley rat feeding model at 10 mg/kg, po after 2 hrs; assay type: functional; set-up: scale not given: the % may be the effect or the level left
Procedure, shortened: (§2)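 Rats were fasted and then dosed orally at 10 mg/kg. Food was reintroduced 30 min after dosing, and refeeding was quantified versus vehicle-treated animals at 2, 4 and 24 h post-dose. Locomotor activity was also monitored.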

Rattus norvegicus [10] = test: Change in food intake in Sprague-Dawley rat at 10 mg/kg, po; assay type: functional, organism-based; set-up: dose 10 mg/kg
Procedure, shortened: (§3)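 Ad libitum-fed rats trained to operate a lever to obtain food were dosed orally at 10 or 30 mg/kg. Cumulative food intake was measured at 4 h versus vehicle-treated controls, with significance testing (p < 0.05).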

Rattus norvegicus [11] = test: Reduction in feeding in food deprived Sprague-Dawley rat feeding model at 10 mg/kg, po after 24 hrs; assay type: functional; set-up: scale not given: the % may be the effect or the level left; procedure, shortened: as §2
Rattus norvegicus [12] = test: Change in food intake in Sprague-Dawley rat at 30 mg/kg, po after 4 hrs; assay type: functional; procedure, shortened: as §3
Rattus norvegicus [13] = test: Reduction in feeding in food deprived Sprague-Dawley rat feeding model at 10 mg/kg, po after 4 hrs; assay type: functional; set-up: scale not given: the % may be the effect or the level left; procedure, shortened: as §2
[14] = Average Tmax in Sprague-Dawley rat at 30 mg/kg, po; assay type: ADME, organism-based; set-up: dose 30 mg/kg, route oral; conditions: in vivo
Procedure, shortened: (§4)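 Male Sprague–Dawley rats dosed orally at 30 mg/kg as a suspension in 0.5% Methocel/1% Tween 80/water. Plasma and brain levels measured, with brain concentration and brain/plasma ratio taken at 4 h. AUC covers 0–4 h. Values are averages of n = 2 rats.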

[15] = AUC(0 to 4 hrs) in Sprague-Dawley rat at 30 mg/kg, po; assay type: ADME, organism-based; set-up: time < 4 hr, dose 30 mg/kg, route oral; conditions: plasma; procedure, shortened: as §4
[16] = Ratio of drug level in brain to plasma in Sprague-Dawley rat at 30 mg/kg, po after 4 hrs; assay type: ADME, organism-based; set-up: dose 30 mg/kg, route oral; conditions: read-out: Drug uptake; procedure, shortened: as §4
[17] = Drug level in Sprague-Dawley rat brain at 30 mg/kg, po after 4 hrs; assay type: ADME, organism-based; set-up: dose 30 mg/kg, route oral; conditions: read-out: Drug uptake; procedure, shortened: as §4

Compound	Ki (Cannabinoid receptor 1 [2]) [nM]	also measured
Cc1ccc(-c2ncc(C(=O)NC3CCNC3=O)nc2-c2ccc(C)cc2)cc1 (configuration not stated)	–	inhibition (Cannabinoid receptor 1 [1]): 46%
Cc1ccc(-c2ncc(C(=O)Nc3ccccc3)nc2-c2ccc(C)cc2)cc1	509	–
Cc1ccc(-c2ncc(C(=O)N[C@@H](CO)C(C)C)nc2-c2ccc(C)cc2)cc1	316	–
Cc1ccc(-c2ncc(C(=O)N[C@H]3CC[C@H](O)CC3)nc2-c2ccc(C)cc2)cc1	–	inhibition (Cannabinoid receptor 1 [1]): 54%
Cc1ccc(-c2ncc(C(=O)N(C)Cc3ccccc3)nc2-c2ccc(C)cc2)cc1	110	–
Cc1ccc(-c2ncc(C(=O)NC(C)C)nc2-c2ccc(C)cc2)cc1	656	–
Cc1ccc(-c2ncc(C(=O)NCC3CC3)nc2-c2ccc(C)cc2)cc1	178	–
CCC(COCc1ccccc1)NC(=O)c1cnc(-c2ccc(C)cc2)c(-c2ccc(C)cc2)n1 (configuration not stated)	203	–
Cc1ccc(-c2ncc(C(=O)N[C@@H](CC(C)C)C(N)=O)nc2-c2ccc(C)cc2)cc1	105	–
Cc1ccc(-c2ncc(C(=O)NCCOc3ccccc3)nc2-c2ccc(C)cc2)cc1	631	–
CC(C)C[C@@H](COP(=O)(O)O)NC(=O)c1cnc(-c2ccc(Cl)cc2)c(-c2ccc(Cl)cc2)n1	–	solubility [3]: 430 µg/mL (≈ 820 µM)
Cc1ccc(-c2ncc(C(=O)N[C@H](CO)C(C)C)nc2-c2ccc(C)cc2)cc1	237	–
Cc1ccc(-c2ncc(C(=O)N[C@@H]3CCCC[C@H]3CO)nc2-c2ccc(C)cc2)cc1	50	–
CC(C)C[C@@H](CO)NC(=O)c1cnc(-c2ccc(Cl)cc2)c(-c2ccc(Cl)cc2)n1	14	concentration at 4 h [4]: 491 nM; Kp at 4 h [5]: 3.1; AUC(0-t) at 4 h [6]: 0.736 µM·h; Ki (Cannabinoid receptor 1 [7]): 30 nM; Tmax [8]: 1 h
Cc1ccc(-c2ncc(C(=O)NCCCN(C)c3ccccc3)nc2-c2ccc(C)cc2)cc1	25	–
Cc1ccc(-c2ncc(C(=O)N3CCC(O)CC3)nc2-c2ccc(C)cc2)cc1	–	inhibition (Cannabinoid receptor 1 [1]): 38%

Compound	Ki (Cannabinoid receptor 1 [2]) [nM]	also measured
Cc1ccc(-c2ncc(C(=O)N[C@@H]3CCCC[C@@H]3CO)nc2-c2ccc(C)cc2)cc1	167	–
CCCC(CO)NC(=O)c1cnc(-c2ccc(C)cc2)c(-c2ccc(C)cc2)n1 (configuration not stated)	158	–
Cc1ccc(-c2ncc(C(=O)N[C@@H]3CCCC[C@@H]3O)nc2-c2ccc(C)cc2)cc1	300	–
Cc1ccc(-c2ncc(C(=O)N[C@@H](CO)CC(C)C)nc2-c2ccc(C)cc2)cc1	460	–
Cc1ccc(-c2ncc(C(=O)NC(C)CCc3ccccc3)nc2-c2ccc(C)cc2)cc1 (configuration not stated)	5	–
Cc1ccc(-c2ncc(C(=O)NCC3CCCCC3)nc2-c2ccc(C)cc2)cc1	59	–
Cc1ccc(-c2ncc(C(=O)N3CCNC(=O)C3)nc2-c2ccc(C)cc2)cc1	–	inhibition (Cannabinoid receptor 1 [1]): 29%
Cc1ccc(-c2ncc(C(=O)NCCO)nc2-c2ccc(C)cc2)cc1	8430	–
CNC(=O)c1cnc(-c2ccc(C)cc2)c(-c2ccc(C)cc2)n1	3850	–
Cc1ccc(-c2ncc(C(=O)N[C@@H](C(N)=O)c3ccccc3)nc2-c2ccc(C)cc2)cc1	238	–
CCNC(=O)c1cnc(-c2ccc(C)cc2)c(-c2ccc(C)cc2)n1	2380	–
Cc1ccc(-c2ncc(C(=O)NC3Cc4ccccc4C3O)nc2-c2ccc(C)cc2)cc1 (configuration not stated)	33	–
Cc1ccc(-c2ncc(C(=O)N[C@H](CO)CC(C)C)nc2-c2ccc(C)cc2)cc1	45	concentration at 4 h [4]: 306 nM; Activity (Rattus norvegicus [9]): 37%; Kp at 4 h [5]: 3; Activity (Rattus norvegicus [10]): inactive; Activity (Rattus norvegicus [11]): 16%; Activity (Rattus norvegicus [12]): 34%; AUC(0-t) at 4 h [6]: 0.541 µM·h; Ki (Cannabinoid receptor 1 [7]): 35 nM; Activity (Rattus norvegicus [13]): 32%; Tmax [8]: 1 h
Cc1ccc(-c2ncc(C(=O)NC(C)COc3c(C)cccc3C)nc2-c2ccc(C)cc2)cc1 (configuration not stated)	39	–
Cc1ccc(-c2ncc(C(=O)NN3CCCCC3)nc2-c2ccc(C)cc2)cc1	53	–
Cc1ccc(-c2ncc(C(=O)NCCCc3ccccc3)nc2-c2ccc(C)cc2)cc1	18	Tmax [14]: 2 h; AUC(0-t) at 4 h [15]: 0.256 µM·h; Kp at 4 h [16]: 0.4; Ki (Cannabinoid receptor 1 [7]): 80 nM; concentration at 4 h [17]: 34 nM
